Data as given in ChEMBL document CHEMBL3425438, “Investigation of (E)-3-[4-(2-Oxo-3-aryl-chromen-4-yl)oxyphenyl]acrylic Acids as Oral Selective Estrogen Receptor Down-Regulators” (J Med Chem, 2015).
Converted amounts (≈) assume the structure as drawn.

Legend:
MCF7 = assay: Inhibition of cell proliferation in human MCF7 cells after 7 days by laser scanning imaging cytometer analysis; assay type: functional, cell-based; conditions: MCF7, 168 h
How it was run: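 MCF-7 cells plated in reduced-serum medium the day before; concentration response for 7 days; cell number by nucleic acid stain, read on laser scanning imaging cytometer; EC50 for decrease in proliferation.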

[1] = Free plasma concentration in human by LC-UV-MS analysis; assay type: ADME, cell-free
How it was run: (§1)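 Equilibrium dialysis in plasma of the matching species at 37 °C; free and bound concentrations quantified by LC-UV-MS; reported as % free.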

[2] = Free plasma concentration in mouse by LC-UV-MS analysis; assay type: ADME, cell-free; how it was run: as §1
[3] = Free plasma concentration in rat by LC-UV-MS analysis; assay type: ADME, cell-free; how it was run: as §1
[4] = Volume of distribution at steady state in CD-1 mouse at 0.5 mg/kg, iv; assay type: ADME, organism-based; design: dose 0.5 mg/kg, route intravenous; conditions: in vivo, read-out: Vdss
How it was run: (§2)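 Fed CD-1 mice or Alderley Park Han Wistar rats, two animals per study; IV 0.5 mg/kg as aqueous solution of DMSO and cyclodextrin; clearance and Vss derived.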

[5] = Volume of distribution at steady state in Alderley Park Han Wistar rat at 0.5 mg/kg, iv; assay type: ADME, organism-based; design: dose 0.5 mg/kg, route intravenous; conditions: in vivo, read-out: Vdss; how it was run: as §2
[6] = Oral bioavailability in CD-1 mouse at 50 mg/kg using 0.5% polysorbate suspension; assay type: ADME, organism-based; conditions: in vivo
How it was run: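 Fed CD-1 mice, two per study; oral 50 mg/kg 0.5% polysorbate suspension; IV reference 0.5 mg/kg aqueous DMSO/cyclodextrin.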

[7] = Oral bioavailability in Alderley Park Han Wistar rat at 1 mg/kg using 5% DMSO, 95% of a 30% aqueous cyclodextrin solution; assay type: ADME, organism-based; conditions: in vivo
How it was run: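 Fed Han Wistar rats, two per study; oral 1 mg/kg solution in 5% DMSO, 95% of a 30% aqueous cyclodextrin solution; IV reference 0.5 mg/kg in aqueous DMSO/cyclodextrin.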

Estrogen receptor [8] = molecular target: T1, Estrogen receptor (Homo sapiens, UniProt P03372); assay: Binding affinity to ER alpha (unknown origin) by LanthaScreen TR-FRET competitive binding assay
T1 sequence (P03372 whole entry): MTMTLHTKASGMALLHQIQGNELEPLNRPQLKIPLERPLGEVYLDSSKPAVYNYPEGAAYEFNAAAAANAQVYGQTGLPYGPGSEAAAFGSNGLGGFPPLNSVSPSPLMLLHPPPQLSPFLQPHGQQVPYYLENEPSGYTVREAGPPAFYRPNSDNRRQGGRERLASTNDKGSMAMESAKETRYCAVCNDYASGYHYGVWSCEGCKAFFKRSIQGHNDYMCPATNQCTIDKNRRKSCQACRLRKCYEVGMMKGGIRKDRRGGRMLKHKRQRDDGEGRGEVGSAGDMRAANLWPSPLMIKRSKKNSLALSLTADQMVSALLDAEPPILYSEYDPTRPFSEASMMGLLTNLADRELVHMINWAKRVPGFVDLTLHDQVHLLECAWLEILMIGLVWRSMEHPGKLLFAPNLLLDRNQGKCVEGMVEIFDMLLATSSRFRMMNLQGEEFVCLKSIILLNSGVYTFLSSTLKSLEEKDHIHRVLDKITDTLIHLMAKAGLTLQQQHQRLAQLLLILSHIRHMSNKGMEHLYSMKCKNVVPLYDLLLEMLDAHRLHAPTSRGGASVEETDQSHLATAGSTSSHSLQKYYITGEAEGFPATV
How it was run: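 LanthaScreen TR-FRET ERα competitive binding; 12-point half-log concentration response; TR-FRET emission ratio read on microplate reader; IC50 reported.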

Estrogen receptor [9] = molecular target: T1, Estrogen receptor; assay: Suppression of ER alpha in human MCF7 cells after 24 hrs by immunostaining analysis; assay type: cell-based
Estrogen receptor [10] = molecular target: T1, Estrogen receptor; assay: Antagonist activity at ER alpha in human MCF7 cells assessed as inhibition of estradiol-induced PR expression treated for 24 hrs after incubation with estradiol for 30 mins by laser scanning imaging cytometer analysis; assay type: cell-based
[11] = Octanol-buffer partition coefficient, log D of the compound at ratio of 1:100 at pH 7.4 by shake-flask method; assay type: physicochemical
[12] = Dissociation constant, pKa of the compound in acidic medium by potentiometric analysis; assay type: physicochemical
How it was run: (§3)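 pKa (acid and phenol) by potentiometric titration.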

[13] = Dissociation constant, pKa of the compound by potentiometric analysis […] phenol; assay type: physicochemical; how it was run: as §3
[14] = Thermodynamic solubility of the compound in 0.1 M aqueous phosphate buffer at 25 degC at pH 7.4 after 24 hrs; assay type: physicochemical; conditions: read-out: Therm_solubility
[15] = Apparent permeability from apical to basolateral side in human Caco2 cells; assay type: ADME, cell-based; conditions: Caco-2
[16] = Intrinsic clearance in human hepatocytes measured per 10^6 cells; assay type: ADME, cell-based, Hepatocyte; conditions: read-out: CLH
[17] = Intrinsic clearance in mouse hepatocytes measured per 10^6 cells; assay type: ADME, cell-based, Hepatocyte; conditions: read-out: CLH
[18] = Intrinsic clearance in rat hepatocytes measured per 10^6 cells; assay type: ADME, cell-based, Hepatocyte; conditions: read-out: CLH
[19] = Clearance in CD-1 mouse at 0.5 mg/kg, iv; assay type: ADME, organism-based; design: dose 0.5 mg/kg, route intravenous; conditions: in vivo
[20] = Clearance in Alderley Park Han Wistar rat at 0.5 mg/kg, iv; assay type: ADME, organism-based; design: dose 0.5 mg/kg, route intravenous; conditions: in vivo
[21] = Oral bioavailability in CD-1 mouse at 20 mg/kg using propylene glycol suspension; assay type: ADME, organism-based; conditions: in vivo
How it was run: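 Fed CD-1 mice, two per study; oral 20 mg/kg propylene glycol suspension; IV reference 0.5 mg/kg aqueous DMSO/cyclodextrin.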

[22] = Oral bioavailability in Alderley Park Han Wistar rat at 2 mg/kg using propylene glycol solution; assay type: ADME, organism-based; conditions: in vivo
How it was run: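 Fed Han Wistar rats, two per study; oral 2 mg/kg propylene glycol solution; IV reference 0.5 mg/kg aqueous DMSO/cyclodextrin.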

[23] = Oral bioavailability in Alderley Park Han Wistar rat at 5 mg/kg using HPMC/tween suspension; assay type: ADME, organism-based; conditions: in vivo
How it was run: (§4)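 Fed Han Wistar rats, two per study; oral HPMC/tween suspension at 1, 5 or 50 mg/kg as stated per line; IV reference 0.5 mg/kg in aqueous DMSO/cyclodextrin.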

[24] = Drug metabolism in rat hepatocytes assessed as formation of glucuronide conjugates by LC-UV-MS analysis; assay type: ADME, cell-based, Hepatocyte
[25] = Drug metabolism in rat hepatocytes assessed as formation of sulphate metabolite by LC-UV-MS analysis; assay type: ADME, cell-based, Hepatocyte
[26] = Drug metabolism in rat hepatocytes assessed as formation of acyl glucuronide conjugates by LC-UV-MS analysis; assay type: ADME, cell-based, Hepatocyte
[27] = molecular target: Voltage-gated inwardly rectifying potassium channel KCNH2 (Homo sapiens, UniProt Q12809); assay: Inhibition of hERG channel by electrophysiology; assay type: toxicity
[28] = Oral bioavailability in Alderley Park Han Wistar rat at 50 mg/kg using HPMC/tween suspension; assay type: ADME, organism-based; conditions: in vivo; how it was run: as §4
[29] = Drug metabolism in rat hepatocytes assessed as oxidation metabolite formation by LC-UV-MS analysis; assay type: ADME, cell-based, Hepatocyte
[30] = Dissociation constant, pKa of the compound by potentiometric analysis; assay type: physicochemical; how it was run: as §3
[31] = Oral bioavailability in Alderley Park Han Wistar rat at 1 mg/kg using HPMC/tween suspension; assay type: ADME, organism-based; conditions: in vivo; how it was run: as §4
Estrogen receptor [32] = molecular target: T1, Estrogen receptor; assay: Agonist activity at ER alpha in human MCF7 cells assessed as PR gene expression after 24 hrs by laser scanning imaging cytometer analysis; assay type: cell-based; conditions: read-out: IC50 (the source's name)

Chain of Voltage-gated inwardly rectifying potassium channel KCNH2 (Q12809 whole entry): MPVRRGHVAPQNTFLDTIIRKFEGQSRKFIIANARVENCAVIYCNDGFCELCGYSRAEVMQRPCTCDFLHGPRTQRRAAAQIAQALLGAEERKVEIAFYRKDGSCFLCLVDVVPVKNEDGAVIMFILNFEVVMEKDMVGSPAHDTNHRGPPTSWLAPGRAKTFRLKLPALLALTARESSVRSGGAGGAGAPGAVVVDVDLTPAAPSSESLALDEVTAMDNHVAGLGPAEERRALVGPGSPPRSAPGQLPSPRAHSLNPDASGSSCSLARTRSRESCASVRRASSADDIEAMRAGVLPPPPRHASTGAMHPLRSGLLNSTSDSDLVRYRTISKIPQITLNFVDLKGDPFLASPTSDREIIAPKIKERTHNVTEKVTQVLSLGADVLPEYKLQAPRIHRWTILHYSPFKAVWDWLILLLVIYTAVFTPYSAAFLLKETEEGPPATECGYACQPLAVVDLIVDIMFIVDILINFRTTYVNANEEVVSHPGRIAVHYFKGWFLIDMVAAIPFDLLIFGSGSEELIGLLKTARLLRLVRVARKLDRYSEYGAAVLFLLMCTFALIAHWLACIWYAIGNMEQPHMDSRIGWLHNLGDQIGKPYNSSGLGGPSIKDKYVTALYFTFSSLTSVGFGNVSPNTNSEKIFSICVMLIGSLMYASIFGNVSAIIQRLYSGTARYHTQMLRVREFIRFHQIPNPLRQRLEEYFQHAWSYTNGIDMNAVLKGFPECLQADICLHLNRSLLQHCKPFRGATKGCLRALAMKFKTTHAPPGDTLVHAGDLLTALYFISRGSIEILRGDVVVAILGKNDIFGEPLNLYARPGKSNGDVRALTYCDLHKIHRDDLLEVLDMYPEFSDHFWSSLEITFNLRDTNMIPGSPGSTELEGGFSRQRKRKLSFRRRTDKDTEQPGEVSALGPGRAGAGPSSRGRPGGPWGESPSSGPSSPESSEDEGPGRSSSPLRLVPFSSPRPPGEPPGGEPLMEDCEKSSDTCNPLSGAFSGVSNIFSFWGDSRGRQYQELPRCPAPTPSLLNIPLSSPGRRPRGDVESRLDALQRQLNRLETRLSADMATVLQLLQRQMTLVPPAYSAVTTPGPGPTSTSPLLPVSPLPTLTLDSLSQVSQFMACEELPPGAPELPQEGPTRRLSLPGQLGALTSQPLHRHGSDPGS

Structure (SMILES)	EC50 (MCF7) [nM]	fraction unbound [1]	fraction unbound [2]	fraction unbound [3]	Vd [5] [L/kg]	IC50 (Estrogen receptor [8]) [nM]	IC50 (Estrogen receptor [9]) [nM]	IC50 (Estrogen receptor [10]) [nM]	logD [11]	pKa [13]	solubility thermodynamic at 24 h [14] [µM]	Papp A→B [15] [×10⁻⁶ cm/s]	hepatocyte CLint [16] [µL/min/1e6 cells]	hepatocyte CLint [17] [µL/min/1e6 cells]	hepatocyte CLint [18] [µL/min/1e6 cells]	clearance [20] [mL/min/kg]	other results
O=C(O)/C=C/c1ccc(Cc2c(-c3ccccc3)c(=O)oc3cc(O)ccc23)cc1	260	0.012	0.012	0.0098	1.4	8.1	1180	1500	1.5	7.7	470 (≈ 187 µg/mL)	10	18	87	120	67	pKa [12]: 4.4; clearance [19]: 210 mL/min/kg; Vd [4]: 4.7 L/kg; bioavailability [21]: 0%; bioavailability [22]: 0%; bioavailability [23]: 67%
O=C(O)/C=C/c1ccc(Cc2c(-c3ccc(F)cc3)c(=O)oc3cc(O)ccc23)cc1	–	–	–	–	–	9	1280	–	–	–	–	–	–	–	–	–	Drug metabolism [24]: metabolite_detected; Drug metabolism [25]: metabolite_detected; Drug metabolism [26]: metabolite_detected
Cc1cc(OC(F)(F)F)ccc1-c1c(Oc2ccc(/C=C/C(=O)O)cc2)c2ccc(O)cc2oc1=O	< 0.1	0.0012	0.0084	0.0037	0.7	0.5	2.7	3.9	2.1	8.2	97 (≈ 48.3 µg/mL)	15	11	9	41	38	IC50 [27]: > 100000 nM; bioavailability [28]: 0%
Cc1cc(F)ccc1-c1c(Cc2ccc(/C=C/C(=O)O)cc2)c2c(F)cc(O)cc2oc1=O	–	–	–	–	–	1.3	55	–	1.6	7.2	–	–	14	–	69	–	Drug metabolism [24]: metabolite_detected
Cc1cc(OC(F)(F)F)ccc1-c1c(Oc2ccc(/C=C/C(=O)O)cc2)c2ccccc2oc1=O	20	0.0016	–	0.0032	1.7	15	100	180	2.5	–	> 470	39	7	–	19	15	EC50 (Estrogen receptor [32]): > 3100 nM; pKa [30]: 3.7; bioavailability [31]: 35%

Now from value to molecule, other results behind:

EC50 (MCF7) [nM]	fraction unbound [1]	fraction unbound [2]	fraction unbound [3]	Vd [5] [L/kg]	IC50 (Estrogen receptor [8]) [nM]	IC50 (Estrogen receptor [9]) [nM]	IC50 (Estrogen receptor [10]) [nM]	logD [11]	pKa [13]	solubility thermodynamic at 24 h [14] [µM]	Papp A→B [15] [×10⁻⁶ cm/s]	hepatocyte CLint [16] [µL/min/1e6 cells]	hepatocyte CLint [17] [µL/min/1e6 cells]	hepatocyte CLint [18] [µL/min/1e6 cells]	clearance [20] [mL/min/kg]	Structure (SMILES)	other results
300	< 0.002	0.064	< 0.0001	0.5	–	–	–	–	–	–	–	–	–	–	–	CC/C(=C(\c1ccccc1)c1ccc(/C=C/C(=O)O)cc1)c1ccccc1	Vd [4]: 1.1 L/kg; bioavailability [6]: 62%; bioavailability [7]: 68%
4.5	0.0025	0.028	0.0051	0.9	0.4	21	27	1.6	7.1	> 2000	19	32	68	50	35	Cc1cc(F)ccc1-c1c(Oc2ccc(/C=C/C(=O)O)cc2)c2ccc(O)cc2oc1=O	pKa [12]: 3.9; bioavailability [23]: 5%
–	–	–	–	–	100	1000	–	1.2	–	–	–	14	–	81	–	Cc1cc(F)ccc1-c1c(Cc2ccc(/C=C/C(=O)O)cc2)c2ccc(CO)cc2oc1=O	Drug metabolism [29]: metabolite_detected
–	0.005	–	0.014	0.47	72	248	330	2	–	> 1500	47	9	–	27	23	Cc1cc(F)ccc1-c1c(Oc2ccc(/C=C/C(=O)O)cc2)c2ccccc2oc1=O	pKa [30]: 5.3; IC50 [27]: > 100000 nM; bioavailability [31]: 47%
